According to ChEMBL document CHEMBL2010673, “Structure-activity relationship of pyrrole based S-nitrosoglutathione reductase inhibitors: carboxamide modification” (Bioorg Med Chem Lett, 2012):
The source made the active and inactive calls. The calls are words filed in the database; no cut-off is given here.

Key:
[1] = biological target: Sodium-dependent dopamine transporter (Homo sapiens) (UniProt Q01959); assay: Inhibition of dopamine transporter at 10 uM by radioligand displacement assay
Outline: (§1)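 Off-target panel: radioligand binding to each receptor, channel or transporter with test compound at 10 µM; activity reported as percent inhibition of specific binding. At least 6 control wells with or without vehicle per assay. Inhibition of 50% or greater counted as a positive response.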

Mus musculus [2] = assay: Toxicity in CD1 mouse assessed as adverse effect in liver at 50 mg/kg, iv qd administered for 5 days; assay type: organism-based; design: dose 50 mg/kg, route intravenous; conditions: in vivo, 120 h
Outline: (§2)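 Male CD-1 mice dosed IV once daily for 5 days at 1, 10 or 50 mg/kg. Toxicity judged by histology of liver, spleen and thymus, and a no-observed-adverse-effect level (NOAEL) derived from the study.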

Mus musculus [3] = assay: Toxicity in CD1 mouse assessed as adverse effect in spleen at 10 mg/kg, iv qd administered for 5 days; assay type: organism-based; design: dose 10 mg/kg, route intravenous; conditions: in vivo, 120 h; outline: as §2
[4] = biological target: Type-1 angiotensin II receptor (Homo sapiens) (UniProt P30556); assay: Inhibition of AT1 receptor at 10 uM by radioligand displacement assay
Type-1 angiotensin II receptor (Homo sapiens), sequence (P30556 whole entry): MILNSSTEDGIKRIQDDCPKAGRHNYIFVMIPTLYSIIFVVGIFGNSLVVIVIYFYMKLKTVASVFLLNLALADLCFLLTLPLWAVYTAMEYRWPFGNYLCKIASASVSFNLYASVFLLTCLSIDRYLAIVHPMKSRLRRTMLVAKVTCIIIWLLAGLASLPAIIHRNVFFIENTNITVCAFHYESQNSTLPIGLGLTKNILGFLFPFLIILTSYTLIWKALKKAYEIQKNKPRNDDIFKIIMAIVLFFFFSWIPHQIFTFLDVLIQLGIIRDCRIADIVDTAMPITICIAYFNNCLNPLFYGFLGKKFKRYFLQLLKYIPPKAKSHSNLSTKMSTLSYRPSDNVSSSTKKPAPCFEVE
Outline: (§3)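 Off-target radioligand binding panel. Test compound at 10 µM. Each assay had at least 6 control wells, with or without vehicle, for soluble compounds. Values are percent inhibition of radioligand binding. ≥50% inhibition was scored as a positive response.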

Mus musculus [5] = assay: Toxicity in CD1 mouse assessed as adverse effect in liver at 10 mg/kg, iv qd administered for 5 days; assay type: organism-based; design: dose 10 mg/kg, route intravenous; conditions: in vivo, 120 h; outline: as §2
[6] = Inhibition of alpha2 adrenergic receptor at 10 uM by radioligand displacement assay; outline: as §1
[7] = biological target: Neuropeptide Y receptor type 1 (Homo sapiens) (UniProt P25929); assay: Inhibition of Y1 receptor at 10 uM by radioligand displacement assay; outline: as §3
Neuropeptide Y receptor type 1 (Homo sapiens), sequence (P25929 whole entry): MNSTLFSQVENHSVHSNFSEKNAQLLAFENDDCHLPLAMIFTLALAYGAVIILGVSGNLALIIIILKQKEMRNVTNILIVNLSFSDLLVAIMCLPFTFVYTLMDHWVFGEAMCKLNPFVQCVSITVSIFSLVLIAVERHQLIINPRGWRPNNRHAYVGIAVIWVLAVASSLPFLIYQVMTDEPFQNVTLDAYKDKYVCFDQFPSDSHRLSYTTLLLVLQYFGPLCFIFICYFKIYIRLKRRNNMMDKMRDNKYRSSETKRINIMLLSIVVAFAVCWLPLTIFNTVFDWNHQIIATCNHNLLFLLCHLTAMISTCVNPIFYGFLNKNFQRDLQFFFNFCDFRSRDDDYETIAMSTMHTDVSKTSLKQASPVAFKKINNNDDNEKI

Mus musculus [8] = assay: Toxicity in CD1 mouse assessed as adverse effect in thymus iv qd administered for 5 days; conditions: in vivo, 120 h
Mus musculus [9] = assay: Antiasthamatic activity against ovalbumin-induced asthma in ovalbumin-sensitized BALB/c mouse assessed as inhibition of methacholine-induced eosinophil infiltration in bronchoalveolar lavage fluid at 1 mg/kg, iv administered 24 hrs prior to methacholine-challenge by light microscopy; assay type: functional, organism-based; design: dose 1 mg/kg; conditions: Lung
Outline: (§4)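 Mice made asthmatic by ovalbumin exposure. A single 1 mg/kg IV dose was given 24 h before aerosolized methacholine challenge. Controls received IV PBS vehicle or three inhaled doses of Combivent (5.2 mg/kg albuterol + 0.9 mg/kg ipratropium) at 48, 24 and 1 h before challenge. Bronchoconstriction was read by whole-body plethysmography, and eosinophils were counted in BALF. Data are mean ± SEM, 10 mice per group.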

Mus musculus [10] = assay: Antiasthamatic activity against ovalbumin-induced asthma in ovalbumin-sensitized BALB/c mouse assessed as inhibition of methacholine-induced bronchoconstriction at 1 mg/kg, iv administered 24 hrs prior to methacholine-challenge by plethysmography; assay type: functional, organism-based; design: dose 1 mg/kg; outline: as §4
[11] = biological target: 5-hydroxytryptamine receptor 3A (Homo sapiens) (UniProt P46098); assay: Inhibition of 5HT3 receptor at 10 uM by radioligand displacement assay; outline: as §3
5-hydroxytryptamine receptor 3A (Homo sapiens), sequence (P46098 whole entry): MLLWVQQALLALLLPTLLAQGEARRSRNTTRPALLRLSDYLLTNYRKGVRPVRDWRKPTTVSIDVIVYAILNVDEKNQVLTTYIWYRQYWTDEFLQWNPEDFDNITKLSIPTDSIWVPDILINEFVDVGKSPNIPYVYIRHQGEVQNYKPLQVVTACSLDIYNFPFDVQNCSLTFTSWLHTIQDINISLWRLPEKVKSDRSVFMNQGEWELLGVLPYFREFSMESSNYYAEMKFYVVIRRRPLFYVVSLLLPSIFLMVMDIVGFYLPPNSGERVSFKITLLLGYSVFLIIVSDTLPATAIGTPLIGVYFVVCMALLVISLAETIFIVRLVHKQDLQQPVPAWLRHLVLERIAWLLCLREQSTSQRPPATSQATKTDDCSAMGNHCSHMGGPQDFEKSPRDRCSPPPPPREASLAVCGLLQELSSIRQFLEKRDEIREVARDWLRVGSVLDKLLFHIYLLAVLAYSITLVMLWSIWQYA

[12] = Toxicity in iv dosed CD1 mouse administered qd for 5 days; assay type: organism-based; conditions: in vivo; outline: as §2
Mus musculus [13] = assay: Toxicity in CD1 mouse assessed as adverse effect in thymus at 50 mg/kg, iv qd administered for 5 days; assay type: organism-based; design: dose 50 mg/kg, route intravenous; conditions: in vivo, 120 h; outline: as §2
Mus musculus [14] = assay: Toxicity in CD1 mouse assessed as adverse effect in spleen at 50 mg/kg, iv qd administered for 5 days; assay type: organism-based; design: dose 50 mg/kg, route intravenous; conditions: in vivo, 120 h; outline: as §2
[15] = biological target: Adenosine receptor A1 (Homo sapiens) (UniProt P30542); assay: Inhibition of adenosine A1 receptor at 10 uM by radioligand displacement assay; outline: as §3
Adenosine receptor A1 (Homo sapiens), sequence (P30542 whole entry): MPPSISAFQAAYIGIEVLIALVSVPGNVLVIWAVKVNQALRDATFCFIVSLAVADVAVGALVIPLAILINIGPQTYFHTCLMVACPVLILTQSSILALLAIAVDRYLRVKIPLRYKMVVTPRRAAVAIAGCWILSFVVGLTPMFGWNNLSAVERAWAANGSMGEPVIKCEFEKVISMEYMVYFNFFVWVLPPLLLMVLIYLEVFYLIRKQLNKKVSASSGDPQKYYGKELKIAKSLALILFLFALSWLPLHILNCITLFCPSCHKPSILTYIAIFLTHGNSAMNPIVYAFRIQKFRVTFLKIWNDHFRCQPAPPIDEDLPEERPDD

[16] = Inhibition of Sodium channel at 10 uM by radioligand displacement assay; outline: as §3
[17] = Inhibition of delta2 opioid receptor at 10 uM by radioligand displacement assay; outline: as §1
[18] = biological target: 5-hydroxytryptamine receptor 1A (Homo sapiens) (UniProt P08908); assay: Inhibition of 5HT1A receptor at 10 uM by radioligand displacement assay; outline: as §3
5-hydroxytryptamine receptor 1A (Homo sapiens), sequence (P08908 whole entry): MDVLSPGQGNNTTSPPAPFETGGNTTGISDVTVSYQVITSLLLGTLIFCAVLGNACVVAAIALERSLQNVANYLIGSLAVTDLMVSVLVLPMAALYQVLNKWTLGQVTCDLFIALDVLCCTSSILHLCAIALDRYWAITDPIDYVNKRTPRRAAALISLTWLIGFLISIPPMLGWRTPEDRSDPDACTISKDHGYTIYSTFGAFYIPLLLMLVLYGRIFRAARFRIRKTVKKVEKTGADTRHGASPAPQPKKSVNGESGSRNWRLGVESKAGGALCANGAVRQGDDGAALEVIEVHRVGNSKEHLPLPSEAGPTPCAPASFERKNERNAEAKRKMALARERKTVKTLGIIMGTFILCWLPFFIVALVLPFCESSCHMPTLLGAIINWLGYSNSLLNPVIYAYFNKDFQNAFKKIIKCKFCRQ

Mus musculus [19] = assay: Toxicity in CD1 mouse assessed as adverse effect in thymus at 10 mg/kg, iv qd administered for 5 days; assay type: organism-based; design: dose 10 mg/kg, route intravenous; conditions: in vivo, 120 h; outline: as §2
[20] = biological target: Muscarinic acetylcholine receptor M2 (Homo sapiens) (UniProt P08172); assay: Inhibition of M2 receptor at 10 uM by radioligand displacement assay; outline: as §3
Muscarinic acetylcholine receptor M2 (Homo sapiens), sequence (P08172 whole entry): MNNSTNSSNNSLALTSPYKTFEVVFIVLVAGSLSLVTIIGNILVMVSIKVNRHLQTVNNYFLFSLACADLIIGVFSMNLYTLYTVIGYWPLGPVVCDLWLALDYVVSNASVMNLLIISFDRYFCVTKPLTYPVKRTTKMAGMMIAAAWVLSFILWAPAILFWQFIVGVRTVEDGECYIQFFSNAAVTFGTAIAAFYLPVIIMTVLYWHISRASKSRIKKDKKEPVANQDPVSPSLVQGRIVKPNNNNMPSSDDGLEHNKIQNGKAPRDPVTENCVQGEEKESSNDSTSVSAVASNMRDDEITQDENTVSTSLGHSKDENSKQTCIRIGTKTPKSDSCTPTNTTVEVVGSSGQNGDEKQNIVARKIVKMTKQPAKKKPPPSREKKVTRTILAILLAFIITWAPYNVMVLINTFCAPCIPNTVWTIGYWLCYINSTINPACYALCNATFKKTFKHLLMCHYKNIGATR

[21] = Inhibition of MT1 receptor at 10 uM by radioligand displacement assay; outline: as §3
[22] = biological target: 5-hydroxytryptamine receptor 2A (Homo sapiens) (UniProt P28223); assay: Inhibition of 5HT2A receptor at 10 uM by radioligand displacement assay; outline: as §3
5-hydroxytryptamine receptor 2A (Homo sapiens), sequence (P28223 whole entry): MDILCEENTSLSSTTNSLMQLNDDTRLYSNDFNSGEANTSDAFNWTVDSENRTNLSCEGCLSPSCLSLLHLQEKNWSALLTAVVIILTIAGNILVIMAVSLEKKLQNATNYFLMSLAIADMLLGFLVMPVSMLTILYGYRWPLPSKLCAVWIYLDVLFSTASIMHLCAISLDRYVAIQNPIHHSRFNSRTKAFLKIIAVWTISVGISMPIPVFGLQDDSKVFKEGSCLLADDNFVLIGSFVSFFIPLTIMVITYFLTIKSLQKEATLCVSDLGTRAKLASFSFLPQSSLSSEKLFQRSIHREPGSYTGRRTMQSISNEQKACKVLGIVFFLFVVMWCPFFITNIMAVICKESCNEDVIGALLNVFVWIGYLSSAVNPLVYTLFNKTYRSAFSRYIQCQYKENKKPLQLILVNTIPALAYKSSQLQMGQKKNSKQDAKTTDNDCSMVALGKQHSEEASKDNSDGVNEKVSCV

[23] = biological target: Vasopressin V1a receptor (Homo sapiens) (UniProt P37288); assay: Inhibition of V1a receptor at 10 uM by radioligand displacement assay; outline: as §3
Vasopressin V1a receptor (Homo sapiens), sequence (P37288 whole entry, looked up): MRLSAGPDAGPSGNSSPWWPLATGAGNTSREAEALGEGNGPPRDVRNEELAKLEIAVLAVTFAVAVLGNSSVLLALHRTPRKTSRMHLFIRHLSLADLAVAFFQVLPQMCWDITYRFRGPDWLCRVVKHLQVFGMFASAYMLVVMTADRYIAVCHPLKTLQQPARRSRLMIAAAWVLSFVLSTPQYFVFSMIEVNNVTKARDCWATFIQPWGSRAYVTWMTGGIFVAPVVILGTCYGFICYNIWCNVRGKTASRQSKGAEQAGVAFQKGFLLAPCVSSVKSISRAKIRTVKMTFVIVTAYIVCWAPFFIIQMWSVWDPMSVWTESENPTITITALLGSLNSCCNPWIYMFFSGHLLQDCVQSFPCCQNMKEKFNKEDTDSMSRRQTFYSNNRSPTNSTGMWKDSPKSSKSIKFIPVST

[24] = biological target: Endothelin-1 receptor (Homo sapiens) (UniProt P25101); assay: Inhibition of Eta receptor at 10 uM by radioligand displacement assay; outline: as §3
Endothelin-1 receptor (Homo sapiens), sequence (P25101 whole entry): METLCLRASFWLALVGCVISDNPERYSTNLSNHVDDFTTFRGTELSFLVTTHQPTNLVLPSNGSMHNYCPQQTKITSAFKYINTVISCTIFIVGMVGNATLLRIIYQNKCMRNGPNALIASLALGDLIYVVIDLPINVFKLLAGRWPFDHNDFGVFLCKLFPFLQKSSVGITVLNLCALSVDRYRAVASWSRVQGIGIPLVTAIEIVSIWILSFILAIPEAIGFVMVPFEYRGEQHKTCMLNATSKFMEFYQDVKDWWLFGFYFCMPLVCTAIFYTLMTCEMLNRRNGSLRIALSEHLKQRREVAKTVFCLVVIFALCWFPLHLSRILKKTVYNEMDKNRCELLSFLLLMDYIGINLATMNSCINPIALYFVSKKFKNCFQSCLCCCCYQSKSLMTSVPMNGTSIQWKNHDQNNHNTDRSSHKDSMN

[25] = biological target: Muscarinic acetylcholine receptor M1 (Homo sapiens) (UniProt P11229); assay: Inhibition of M1 receptor at 10 uM by radioligand displacement assay; outline: as §3
Muscarinic acetylcholine receptor M1 (Homo sapiens), sequence (P11229 whole entry): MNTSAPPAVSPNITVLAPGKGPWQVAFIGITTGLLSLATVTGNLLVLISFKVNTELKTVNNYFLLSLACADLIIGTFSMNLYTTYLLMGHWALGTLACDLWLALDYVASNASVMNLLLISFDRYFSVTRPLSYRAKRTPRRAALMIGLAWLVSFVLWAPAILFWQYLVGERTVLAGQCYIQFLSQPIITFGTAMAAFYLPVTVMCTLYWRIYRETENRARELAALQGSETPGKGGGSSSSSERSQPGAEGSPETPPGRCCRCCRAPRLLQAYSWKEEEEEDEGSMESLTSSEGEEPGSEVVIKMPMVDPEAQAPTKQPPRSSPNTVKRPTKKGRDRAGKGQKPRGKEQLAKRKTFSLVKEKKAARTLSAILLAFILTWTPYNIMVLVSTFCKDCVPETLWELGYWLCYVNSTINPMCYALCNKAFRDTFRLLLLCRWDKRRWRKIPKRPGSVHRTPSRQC

Sodium-dependent dopamine transporter (Homo sapiens), sequence (Q01959 whole entry): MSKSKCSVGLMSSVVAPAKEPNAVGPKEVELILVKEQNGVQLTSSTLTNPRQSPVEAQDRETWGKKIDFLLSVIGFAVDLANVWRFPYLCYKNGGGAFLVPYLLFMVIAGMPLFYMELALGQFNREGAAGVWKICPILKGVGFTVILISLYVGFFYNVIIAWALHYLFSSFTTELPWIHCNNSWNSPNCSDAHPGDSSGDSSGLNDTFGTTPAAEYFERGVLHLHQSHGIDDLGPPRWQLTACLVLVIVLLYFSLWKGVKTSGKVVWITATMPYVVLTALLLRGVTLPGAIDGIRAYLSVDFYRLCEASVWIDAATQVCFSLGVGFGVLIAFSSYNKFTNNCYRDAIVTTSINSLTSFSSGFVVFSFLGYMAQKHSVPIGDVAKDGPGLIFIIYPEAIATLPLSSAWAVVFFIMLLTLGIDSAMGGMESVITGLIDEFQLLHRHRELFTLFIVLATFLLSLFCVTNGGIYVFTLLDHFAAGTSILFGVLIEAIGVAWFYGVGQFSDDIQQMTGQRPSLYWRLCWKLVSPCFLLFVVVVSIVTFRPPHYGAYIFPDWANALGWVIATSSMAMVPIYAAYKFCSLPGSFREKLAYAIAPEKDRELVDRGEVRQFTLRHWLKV

inhibition [1] | inhibition [4] | inhibition [6] | inhibition [7] | inhibition [11] | inhibition [15] | inhibition [16] | inhibition [17] | inhibition [18] | inhibition [20] | inhibition [21] | inhibition [22] | inhibition [23] | inhibition [24] | inhibition [25] | SMILES | further results
inactive | inactive | inactive | inactive | inactive | inactive | inactive | inactive | inactive | inactive | inactive | inactive | inactive | inactive | inactive | Cc1cc(NS(C)(=O)=O)ccc1-n1c(CCC(=O)O)ccc1-c1ccc(-n2ccnc2C)s1 | Activity (Mus musculus [2]): Toxic; Activity (Mus musculus [3]): Toxic; Activity (Mus musculus [5]): Toxic; Activity (Mus musculus [8]): Toxic; Activity (Mus musculus [9]): Active; Activity (Mus musculus [10]): Active; NOAEL at 120 h [12]: 1 mg/kg/day; Activity (Mus musculus [13]): Toxic; Activity (Mus musculus [14]): Toxic; Activity (Mus musculus [19]): Toxic
inactive | inactive | inactive | inactive | inactive | inactive | inactive | inactive | inactive | inactive | inactive | inactive | inactive | inactive | inactive | Cc1cc(NS(C)(=O)=O)ccc1-n1c(CCC(=O)O)ccc1-c1ccc(-n2ccnc2)cc1 | –
